The record followed here is ChEMBL document CHEMBL4000256, “Light-Regulated NO Release as a Novel Strategy To Overcome Doxorubicin Multidrug Resistance” (ACS Med Chem Lett, 2017).

The nature of data set [1]: Stability in pH 7.4 PBS irradiated with 7 mW/cm2 light assessed as bleaching in NOP1 band at 10 uM up to 60 mins in presence of calf thymus DNA by absorption spectrum method. The data set is classed as physicochemical. Particulars: buffer, pH 7.4, 1 h. The method in brief: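 Absorption spectra recorded after 0, 30, 40, 50 and 60 min irradiation at λexc 405 nm. Solution at 10 μM with 18 μM ct-DNA in PBS (pH 7.4, 10 mM, 3% DMSO).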

Data set [2] is described as follows: Induction of NO release in pH 7.4 PBS irradiated with 7 mW/cm2 light at 10 uM after 0.5 hrs by amperometric detection assay. The method, boiled down:
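NO release recorded during alternating light (λexc 405 nm) and dark cycles. Solution at 10 μM in PBS (pH 7.4, 10 mM, 3% DMSO), with or without 18 μM ct-DNA.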

Data set [3] is filed under the species Bos taurus. The experiment in a line: Binding affinity to calf thymus duplex DNA at 10 uM by fluorescence spectroscopic method.
Data set [4] is described as follows: Solubility of the compound in PBS with 3% DMSO. Particulars: buffer. Format: physicochemical.
Data set [5] can be described thus: Stability of the compound in PBS with 3% DMSO. Format: physicochemical. Particulars: buffer.
Data set [6] can be described thus: Half life in DMEM medium. Format: physicochemical.
Data set [7] has as its system M14. The experiment in a line: Dark toxicity in human M14 cells assessed as increase in nitrite levels at 5 uM measured after 20 mins in presence of doxorubicin by Griess reagent based spectrophotometric method. The data set is classed as cell-based. To be noted: m14, 20 min. The method in brief: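 M14 melanoma cells held 20 min at room temperature in PBS, either in the dark or under 400 nm light (7 mW/cm2), with 5 μM compound alone or alongside 5 μM doxorubicin. Nitrite in the supernatant measured by Griess assay, in triplicate, n = 3.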
Background: The Griess reaction detects nitrite, a stable product of nitric oxide.

For data set [8], the species on record is Homo sapiens. The experiment in a line: Inhibition of Pgp in 7 mW/cm'2 irradiated human M14 cells assessed as nitration of tyrosine in pgp at 5 uM measured after 20 mins in presence of doxorubicin by immunoblotting. The method in brief: (§1)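 M14 melanoma cells held 20 min at room temperature in PBS under 400 nm light (7 mW/cm2) with 5 μM compound, alone or with equimolar doxorubicin. Nitrated ABC transporters (Pgp, MRP1, MRP4, BCRP) detected by immunoblot.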
On the technique in general: Immunoblotting shows a protein as a band on a membrane.

Data set [9] has as its system M14. The experiment in a line: Dark toxicity in human M14 cells assessed as increase in LDH release at 5 uM measured after 20 mins by spectrophotometric method. The data set is classed as cell-based. Particulars: m14, 20 min. The method, boiled down:
(§2)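 Cells (M14 melanoma, human fibroblasts or rat H9c2 cardiomyocytes) kept 20 min at room temperature in PBS in the dark, with 5 μM compound, given alone or with equimolar 5 μM doxorubicin. Cytotoxicity read as extracellular LDH release. Triplicate measurements, n = 3.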

Data set [10] deals with T1, Multidrug resistance-associated protein 1 (Homo sapiens, UniProt P33527). The data set can be described thus: Inhibition of MRP1 in 7 mW/cm'2 irradiated human M14 cells assessed as reduction in ATPase activity at 5 uM measured after 20 mins in presence of doxorubicin by immunoblotting. The method, boiled down:
(§3)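 M14 melanoma cells held 20 min at room temperature in PBS under 400 nm light (7 mW/cm2) with 5 μM compound, alone or with equimolar doxorubicin. Transporter ATPase activity then measured; n = 3.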

Data set [11] relates to Fibroblast. The experiment in a line: Dark toxicity against human fibroblasts at 5 uM measured after 20 mins co-incubated with doxorubicin by spectrophotometric method. Format: cell-based. The method in brief: as §2
The target in data set [12] is T1, Multidrug resistance-associated protein 1. The experiment in a line: Inhibition of MRP1 in 7 mW/cm'2 irradiated human M14 cells assessed as nitration of tyrosine in MRP1 at 5 uM measured after 20 mins in presence of doxorubicin by immunoblotting. The method, boiled down:
as §1

Data set [13] concerns the target T2, ATP-binding cassette sub-family C member 4 (Homo sapiens, UniProt O15439).
T2 sequence (O15439 whole entry): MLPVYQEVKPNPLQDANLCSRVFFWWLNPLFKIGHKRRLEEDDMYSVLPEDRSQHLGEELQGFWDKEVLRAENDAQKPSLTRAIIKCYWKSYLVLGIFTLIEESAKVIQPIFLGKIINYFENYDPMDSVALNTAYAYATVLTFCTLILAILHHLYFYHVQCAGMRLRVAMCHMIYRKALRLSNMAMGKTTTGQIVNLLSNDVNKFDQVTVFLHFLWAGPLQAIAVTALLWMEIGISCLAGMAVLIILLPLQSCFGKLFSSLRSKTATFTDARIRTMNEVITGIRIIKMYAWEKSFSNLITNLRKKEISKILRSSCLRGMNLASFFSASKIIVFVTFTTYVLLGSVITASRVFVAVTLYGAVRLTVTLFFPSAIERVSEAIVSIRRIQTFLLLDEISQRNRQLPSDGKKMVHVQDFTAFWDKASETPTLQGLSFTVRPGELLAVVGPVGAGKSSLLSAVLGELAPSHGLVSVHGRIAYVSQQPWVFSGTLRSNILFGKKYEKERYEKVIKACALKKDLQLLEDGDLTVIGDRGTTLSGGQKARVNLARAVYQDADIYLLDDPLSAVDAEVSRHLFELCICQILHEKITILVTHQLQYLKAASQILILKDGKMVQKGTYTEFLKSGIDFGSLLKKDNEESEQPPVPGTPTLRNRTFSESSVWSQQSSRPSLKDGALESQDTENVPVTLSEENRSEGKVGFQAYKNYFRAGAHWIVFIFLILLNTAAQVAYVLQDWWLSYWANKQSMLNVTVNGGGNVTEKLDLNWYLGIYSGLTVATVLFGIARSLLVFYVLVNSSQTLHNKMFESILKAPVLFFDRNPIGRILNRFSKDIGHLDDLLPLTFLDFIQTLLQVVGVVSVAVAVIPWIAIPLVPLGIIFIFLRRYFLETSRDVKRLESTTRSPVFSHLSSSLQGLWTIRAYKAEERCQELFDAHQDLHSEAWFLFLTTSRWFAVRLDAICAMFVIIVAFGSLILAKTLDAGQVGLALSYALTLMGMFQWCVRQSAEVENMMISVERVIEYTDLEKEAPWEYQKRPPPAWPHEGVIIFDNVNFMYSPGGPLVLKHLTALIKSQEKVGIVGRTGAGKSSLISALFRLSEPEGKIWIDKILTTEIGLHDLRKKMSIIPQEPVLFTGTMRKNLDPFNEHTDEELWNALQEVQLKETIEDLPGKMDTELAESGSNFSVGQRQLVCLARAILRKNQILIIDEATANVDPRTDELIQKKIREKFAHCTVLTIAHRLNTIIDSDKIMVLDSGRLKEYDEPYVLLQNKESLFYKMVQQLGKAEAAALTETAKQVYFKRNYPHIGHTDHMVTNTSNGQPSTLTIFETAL
The experiment in a line: Inhibition of MRP4 in 7 mW/cm'2 irradiated human M14 cells assessed as reduction in ATPase activity at 5 uM measured after 20 mins in presence of doxorubicin by immunoblotting. The method, boiled down:
as §3

Data set [14] addresses T2, ATP-binding cassette sub-family C member 4. The data set can be described thus: Inhibition of MRP4 in 7 mW/cm'2 irradiated human M14 cells assessed as nitration of tyrosine in MRP4 at 5 uM measured after 20 mins in presence of doxorubicin by immunoblotting. The method, boiled down:
as §1

The species entered for data set [15] is Homo sapiens. The data set can be described thus: Inhibition of Pgp in 7 mW/cm'2 irradiated human M14 cells assessed as reduction in ATPase activity at 5 uM measured after 20 mins in presence of doxorubicin by immunoblotting. The method in brief:
as §3

Calls of active or inactive are those of the source.

T1 sequence (P33527 whole entry): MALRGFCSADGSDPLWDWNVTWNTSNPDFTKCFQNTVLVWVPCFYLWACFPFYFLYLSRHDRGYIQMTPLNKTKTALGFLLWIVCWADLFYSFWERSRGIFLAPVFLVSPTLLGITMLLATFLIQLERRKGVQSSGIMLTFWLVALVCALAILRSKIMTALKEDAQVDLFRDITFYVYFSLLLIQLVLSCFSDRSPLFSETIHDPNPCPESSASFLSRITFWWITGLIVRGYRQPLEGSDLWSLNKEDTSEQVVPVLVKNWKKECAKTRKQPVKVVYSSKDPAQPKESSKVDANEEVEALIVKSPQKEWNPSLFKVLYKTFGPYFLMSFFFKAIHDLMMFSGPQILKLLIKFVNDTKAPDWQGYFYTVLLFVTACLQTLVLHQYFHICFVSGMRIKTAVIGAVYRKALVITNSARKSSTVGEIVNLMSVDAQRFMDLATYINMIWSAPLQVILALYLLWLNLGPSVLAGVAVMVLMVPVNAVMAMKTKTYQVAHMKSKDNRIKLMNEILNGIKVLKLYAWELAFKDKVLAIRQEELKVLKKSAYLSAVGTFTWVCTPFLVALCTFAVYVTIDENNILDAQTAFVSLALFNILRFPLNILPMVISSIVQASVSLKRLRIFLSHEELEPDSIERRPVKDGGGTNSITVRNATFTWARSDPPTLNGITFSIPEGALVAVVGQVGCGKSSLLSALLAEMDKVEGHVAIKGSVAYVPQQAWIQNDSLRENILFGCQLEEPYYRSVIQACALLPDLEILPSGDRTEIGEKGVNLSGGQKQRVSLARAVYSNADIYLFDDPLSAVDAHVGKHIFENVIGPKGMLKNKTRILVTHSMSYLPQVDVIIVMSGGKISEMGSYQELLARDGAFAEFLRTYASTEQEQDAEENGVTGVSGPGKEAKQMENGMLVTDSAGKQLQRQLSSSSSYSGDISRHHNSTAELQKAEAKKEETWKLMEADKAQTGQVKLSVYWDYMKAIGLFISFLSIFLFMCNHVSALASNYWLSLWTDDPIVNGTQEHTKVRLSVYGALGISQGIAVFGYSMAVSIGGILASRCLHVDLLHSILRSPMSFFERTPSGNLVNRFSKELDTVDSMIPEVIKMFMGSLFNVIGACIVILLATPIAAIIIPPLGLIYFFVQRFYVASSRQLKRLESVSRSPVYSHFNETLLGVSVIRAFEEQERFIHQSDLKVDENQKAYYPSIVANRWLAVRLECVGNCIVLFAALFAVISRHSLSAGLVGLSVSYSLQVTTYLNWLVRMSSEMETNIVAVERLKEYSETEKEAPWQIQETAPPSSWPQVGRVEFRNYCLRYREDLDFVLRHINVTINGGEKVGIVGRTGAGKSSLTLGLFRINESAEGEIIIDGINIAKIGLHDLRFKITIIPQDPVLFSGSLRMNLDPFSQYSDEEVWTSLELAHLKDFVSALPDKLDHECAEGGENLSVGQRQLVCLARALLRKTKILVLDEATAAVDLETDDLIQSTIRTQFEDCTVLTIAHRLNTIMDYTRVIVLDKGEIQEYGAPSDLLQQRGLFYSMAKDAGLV

With `COc1cccc2c1C(=O)c1c(O)c3c(c(O)c1C2=O)C[C@@](O)(C(=O)COC(=O)c1ccc(C(=O)NCCCNc2ccc([N+](=O)[O-])c(C(F)(F)F)c2)cc1)C[C@@H]3O[C@H]1C[C@H](N)[C@H](O)[C@H](C)O1.Cl`, the Stability entry in data set [1] and in data set [5] was “Stable” throughout. For the same molecule, the outcome in data set [2] and in data set [3] was Active. Also, in data set [4], the solubility entry is given as “Soluble”. The same molecule gave a half-life in [6] above 24 h.

Take `NCCCNc1ccc([N+](=O)[O-])c(C(F)(F)F)c1`: the Activity result in [7], in data set [9] and in data set [11] was “Non-Toxic” each time. The inhibition result in [8] and in [15] was “Active” in each case. For the same molecule, the “inhibition (INH)” value in data set [10], in data set [12], in data set [13] and in [14] was “Active” in each case.

What is called half-life is the time needed for the level to fall by half in the phase considered. A lower half-life goes with rapid decline.
